From PubChem BioAssay AID2097 (Broad Institute, 2009)
Screen size: about 300,000 compounds; about 120 (0.04%) were called active. Shown is part of a subset that was picked to be rich in actives. Values without a mark were called inactive.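 How the source made its calls: active means more than half of replicate wells score below -50%, meaning over 50% inhibition versus plate controls; inconclusive means some replicates but at most half score below -50%; inactive means no replicate scores below -50%.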

The compounds below were run against Glycogen synthase kinase-3 beta (Homo sapiens) (UniProt P49841) (assay: human GSK3beta kinase inhibitors, primary screen, biochemical, cell-free homogeneous, HTS (AID 2097;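 further: 0% = median DMSO wells and -100% = median GW8510 positive control wells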)). Details: GST-GSK3beta kinase, ADP-Glo luminescence, 60 min; at 10 µM; active compounds read low.
Glycogen synthase kinase-3 beta (Homo sapiens), sequence (P49841 whole entry, looked up): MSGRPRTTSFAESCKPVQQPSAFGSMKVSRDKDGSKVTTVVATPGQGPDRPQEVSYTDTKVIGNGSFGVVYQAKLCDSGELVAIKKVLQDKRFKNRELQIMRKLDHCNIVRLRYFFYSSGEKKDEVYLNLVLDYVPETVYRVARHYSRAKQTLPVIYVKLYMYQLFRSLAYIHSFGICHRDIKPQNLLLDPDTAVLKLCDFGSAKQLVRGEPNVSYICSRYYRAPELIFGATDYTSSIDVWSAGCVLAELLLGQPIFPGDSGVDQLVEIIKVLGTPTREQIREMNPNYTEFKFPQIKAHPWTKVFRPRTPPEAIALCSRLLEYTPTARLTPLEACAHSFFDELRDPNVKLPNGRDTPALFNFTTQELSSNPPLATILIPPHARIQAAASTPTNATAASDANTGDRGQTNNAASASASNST
Outline: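 Test system: GST-tagged human GSK3beta kinase, cell-free; evaluation: activity score scaled between in-plate DMSO and GW8510 controls; measured by: ADP-Glo luminescence; incubation: 60 min reaction, RT; benchmarks: DMSO and 20 µM GW8510; reagent: peptide substrate plus 25 µM ATP (final); medium: Tris/MgCl2 kinase buffer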
In the case of CN1CCN(S(=O)(=O)c2ccc(Nc3ccc(F)cc3)nc2)CC1, the activity score (negative = inhibition) is reported as 2.53%. COc1ccccc1C(=O)N(C1=NC(C)CS1)c1ccc(Cl)cc1 (stereo not given) was tested, and the activity score (negative = inhibition) was 6.2%. CCN(C(=O)C1CCCN(c2nc(-c3ccc(OC)cc3)no2)C1)c1ccc(OC)cc1 (stereo not given) showed an activity score (negative = inhibition) of -3.3%. In the case of O=C(CCN1C(=O)C2C3C=CC(C3)C2C1=O)Oc1ccc2ccccc2c1 (stereo not given), the activity score (negative = inhibition) is reported as 1.85%. With Cc1csc(NC(=O)CSc2nc(=O)cc(N)n2-c2ccc(F)cc2)n1 the activity score (negative = inhibition) was 1.17%. Cc1cc(C)c(OCCN2CC(C)OC(C)C2)c(Br)c1 (stereo not given) was tested, and the activity score (negative = inhibition) was -2.1%. Compound COc1ccc(NC(=O)CCC(=O)N2CCN(S(=O)(=O)c3ccc(C)cc3)CC2)c(OC)c1 has an activity score (negative = inhibition) of -0.163%. COCCn1c(C)cc(C(=O)CSc2nc3ccccc3c(=O)n2C(C)COC)c1C (stereo not given) showed an activity score (negative = inhibition) of -2.4%. Work on Cc1nnc(C)c2c(C)n(N)c(C)c12 yielded an activity score (negative = inhibition) of 1.96%. Compound Cc1cc(C)n2nc(C(=O)N(C)C(c3ccccc3)c3ccccc3)nc2n1 has an activity score (negative = inhibition) of -1.04%. With COc1ccc(CNS(=O)(=O)c2cc3c4c(c2)CCN4C(=O)CC3)cc1 the activity score (negative = inhibition) was 0.199%. Work on O=C1COc2ccc(C(=O)COC(=O)C3CC(O)CN3S(=O)(=O)c3ccc(Cl)cc3)cc2N1 (stereo not given) yielded an activity score (negative = inhibition) of 1.53%. For Cc1cc(C)c(-c2csc(NC(=O)CCCc3nc4ccccc4c(=O)[nH]3)n2)c(C)c1, the activity score (negative = inhibition) was 2.17%. Work on Cc1c(NC(=S)NC(=O)CCc2ccccc2)c(=O)n(-c2ccccc2)n1C yielded an activity score (negative = inhibition) of 0.697%. O=C(N/N=C/c1ccccc1O)/C(=C/c1ccccc1)CCO gave an activity score (negative = inhibition) of 0.241%. For Cc1ccc(S(=O)(=O)/N=S(\C)C(C)C)cc1 (stereo not given), the activity score (negative = inhibition) was -3.78%. Compound Cn1c(=O)[nH]c(=O)c2c1nc(N1CCN(C(c3ccccc3)c3ccccc3)CC1)n2CCO has an activity score (negative = inhibition) of -22.6%. With CC1CN(c2nc(Nc3ccccc3)nc(N)c2[N+](=O)[O-])CC(C)O1 (stereo not given) the activity score (negative = inhibition) was -27.9%. CC(C)Nc1nnc(SC(C)C(=O)N(C)C2CCCCC2)s1 (stereo not given) gave an activity score (negative = inhibition) of -10.4%. Work on Cc1cc(/C=N/Nc2ccc([N+](=O)[O-])cn2)c(C)n1-c1cccc(C(=O)O)c1 yielded an activity score (negative = inhibition) of -14.7%. CN1CCN(/N=C/c2ccc(-c3ccc([N+](=O)[O-])cc3)o2)CC1 showed an activity score (negative = inhibition) of -0.646%. C=CCc1cccc(/C=N/NC(=O)COc2ccc(-n3cnnn3)cc2)c1O showed an activity score (negative = inhibition) of -4.1%. For COc1ccc([N+](=O)[O-])cc1NC(=O)COC(=O)/C=C/c1ccco1, the activity score (negative = inhibition) was 1.89%. With O=C1NC(Nc2nc3ccccc3s2)(C(F)(F)F)C(=O)N1C1CCCCC1 (stereo not given) the activity score (negative = inhibition) was -3.19%. CC(C)c1ccc(NC(=O)CCN2C(=O)c3ccc([N+](=O)[O-])cc3C2=O)cc1 gave an activity score (negative = inhibition) of -3.13%. With O=C(NCCNc1ccc([N+](=O)[O-])cc1Cl)c1ccccc1F the activity score (negative = inhibition) was -5.43%. In the case of COC(=O)[C@@H]1C[C@@]2(O)[C@H](O)[C@H](O)[C@H](O)C[C@H]2N1Cc1ccc(C)s1, the activity score (negative = inhibition) is reported as 2.63%. CNC(=O)NC(=O)C(OC(=O)c1cccc(S(=O)(=O)N2CCCCC2)c1)c1ccccc1 (stereo not given) was tested, and the activity score (negative = inhibition) was 1.44%. CN(CC(=O)Nc1ccccc1Cl)C(=O)c1ccccc1SCC(=O)N1CCCC1 gave an activity score (negative = inhibition) of -1.62%. Cc1nc(C)c(-c2nnc(-c3cccc(S(=O)(=O)N(C)C)c3)o2)cc1C(=O)NN showed an activity score (negative = inhibition) of -3.56%. With CC(=O)N1CCN(S(=O)(=O)c2cccc(C(=O)NC3CCC(C)CC3)c2)CC1 (stereo not given) the activity score (negative = inhibition) was -4.6%. With CCc1noc(C)c1C(=O)N1CCCSC1=Nc1ccccc1OC the activity score (negative = inhibition) was 3.72%. With N/C(=N\OC(=O)CCCC(=O)O)c1ncc(C(F)(F)F)cc1Cl the activity score (negative = inhibition) was 1.16%. Compound COc1cccc(CCNC(=O)COc2cccc3c2OC(C)(C)C3)c1 has an activity score (negative = inhibition) of 1.98%. OCCCNc1nc(-c2ccccc2)c2cc(Cl)ccc2n1 was tested, and the activity score (negative = inhibition) was 0.00658%. CN(Cc1ccccc1)CC(O)COc1ccc(CNCc2cc3ccccc3s2)cc1 (stereo not given) showed an activity score (negative = inhibition) of 2.68%. CN(CCC1CCOCC1)C(=O)CC1C(=O)NCCN1Cc1cccc(F)c1 (stereo not given) showed an activity score (negative = inhibition) of -0.992%. With CCOc1ccc(NC(=O)c2ccc(NC(=O)CN3C(=O)C(=O)N(CC(C)C)C3=O)cc2)cc1 the activity score (negative = inhibition) was 0.0927%. CN(C)S(=O)(=O)c1ccc(N2CCCC2)c(C(=O)Nc2ccc(Br)cc2F)c1 showed an activity score (negative = inhibition) of 3.14%. In the case of CC(=O)C1=C(C)NC(C)=C(C(C)=O)C1c1cn(-c2ccccc2)nc1-c1cccs1, the activity score (negative = inhibition) is reported as -1.7%. For COC(=O)c1ccc(CNC(=O)C2CCC(=O)N(Cc3cccc(F)c3)C2)cc1 (stereo not given), the activity score (negative = inhibition) was -6.3%. In the case of O=C(CCN1C(=O)c2ccccc2C1=O)NNC(=O)c1ccc(Cl)cc1Cl, the activity score (negative = inhibition) is reported as 1.29%. COc1ccc(CCC(C)N2CCc3ccccc3C2)cc1 (stereo not given) gave an activity score (negative = inhibition) of 3.34%. CCO[C@@H]1OC(C(=O)NC2CC2)=C[C@H](C)[C@H]1CCCO showed an activity score (negative = inhibition) of 1.19%. Work on O=C(C1CCN(S(=O)(=O)Cc2ccccc2)CC1)N1CCCc2ccccc21 yielded an activity score (negative = inhibition) of 4.16%. Compound CCc1cccc(NC(=S)N(CCN(C)C)C2CCN(C(C)C)CC2)c1 has an activity score (negative = inhibition) of 1.7%. O=S(=O)(NC1CC1)c1ccc(F)c(F)c1 was tested, and the activity score (negative = inhibition) was 1.68%. With CCn1cc(C(=O)NCCC(=O)NCCO)c(=O)c2cc3c(cc21)OCO3 the activity score (negative = inhibition) was -2.21%. Cc1cccc(-c2nc3c(c(SCC(=O)N4CCOCC4)n2)CCCC3)c1 showed an activity score (negative = inhibition) of -0.852%. In the case of O=C1C(=O)N(CCCN2CCOCC2)C(c2ccc([N+](=O)[O-])cc2)/C1=C(\O)c1ccc2c(c1)OCCO2 (stereo not given), the activity score (negative = inhibition) is reported as 1.45%. C[C@H](NC(=O)c1ccccc1Cl)C(=O)OCCOc1cccc(Cl)c1 was tested, and the activity score (negative = inhibition) was -1.48%. Compound COC(=O)Nc1ccc(S(=O)(=O)N2CCN(CCN3C(=O)C4C5C=CC(C5)C4C3=O)CC2)cc1 (stereo not given) has an activity score (negative = inhibition) of -3.94%. Compound Cc1ccc(C(=O)NC2CCN(C(=O)Nc3ccccc3Cl)CC2)cc1 has an activity score (negative = inhibition) of 2.37%. C[C@H](NC(=O)[C@@H]1Cc2ccccc2CN1C(=O)OC(C)(C)C)C(=O)NC1CCCC1 gave an activity score (negative = inhibition) of 0.0958%. For COc1ccccc1-n1c(=S)[nH]c2c(sc(=S)n2-c2ccc(C)cc2C)c1=O, the activity score (negative = inhibition) was -0.962%. Compound CCN(CC(=O)Nc1ccccc1C(F)(F)F)C(=O)CSCc1c(C)noc1C has an activity score (negative = inhibition) of -1.14%. O=C(Nc1ccccc1)Nc1nnc(COc2ccccc2F)s1 showed an activity score (negative = inhibition) of 0.847%. Compound CCCN1C2CCCC1CC(NC(=O)c1cccc(OC)c1)C2 (stereo not given) has an activity score (negative = inhibition) of 2.34%. CN(CCNC(=O)c1cc2c(-c3ccccc3F)nn(C)c2s1)C1CCCCC1 was tested, and the activity score (negative = inhibition) was -2.3%. For COC(=O)c1ccc(CN2C(=O)NC(c3ccccc3)(c3ccccc3)C2=O)o1, the activity score (negative = inhibition) was -0.96%. Work on CCn1cc(C(=O)N[C@@H](C)C(=O)NCCO)c(=O)c2cc3c(cc21)OCO3 yielded an activity score (negative = inhibition) of -0.599%. For O=[N+]([O-])c1cc([N+](=O)[O-])c(Oc2cc(F)cc(F)c2F)cc1NN1CCCCC1, the activity score (negative = inhibition) was -1.52%. In the case of CC(NC(=O)C1CCCN(S(=O)(=O)c2ccc(-n3cnnn3)cc2)C1)c1ccc(F)cc1 (stereo not given), the activity score (negative = inhibition) is reported as -1.62%. COc1cc(NC(=O)C2CCN(c3cnccn3)CC2)cc(OC)c1 showed an activity score (negative = inhibition) of -0.841%. Work on O=c1[nH]c2ccccc2n2c(-c3ccccc3)nnc12 yielded an activity score (negative = inhibition) of -0.961%. CCCCN(C(=O)CSCC(=O)Nc1ccc(OC)cc1)c1c(N)n(CCC)c(=O)[nH]c1=O was tested, and the activity score (negative = inhibition) was -1.15%. With Cc1nnsc1S(=O)(=O)Cc1ccccc1Cl the activity score (negative = inhibition) was -0.424%. CC(=O)N1c2ccc(S(=O)(=O)N3CCCC(C(=O)Nc4ccc(C)cc4C)C3)cc2CC1C (stereo not given) was tested, and the activity score (negative = inhibition) was 0.432%. CCOC(OCC)c1ccc(/C=C\c2nccc(N)n2)cc1 showed an activity score (negative = inhibition) of -5.66%. Work on Cc1cccc(CCNS(=O)(=O)c2ccc(S(=O)(=O)NC3CCCC3)cc2)c1 yielded an activity score (negative = inhibition) of -0.921%. For COc1ccc(C)cc1N(C)C(=O)c1coc(=O)c2ccccc12, the activity score (negative = inhibition) was 3.14%. Compound COc1ccc(Cl)cc1NC(=O)C(C)N1CCc2ccccc21 (stereo not given) has an activity score (negative = inhibition) of 0.322%. COC(=O)[C@]1(C)N[C@H](c2ccc(-c3ccc(Cl)c(Cl)c3)cc2)[C@@H]2C(=O)N(C)C(=O)[C@@H]21 was tested, and the activity score (negative = inhibition) was -2.15%. Cc1cc(C)c(S(=O)(=O)c2ccccc2)c(OC(=O)c2c(F)cccc2Cl)n1 was tested, and the activity score (negative = inhibition) was 7.18%. In the case of N#Cc1ccccc1Sc1ccccc1C(=O)OCC(=O)NC1CCCCC1, the activity score (negative = inhibition) is reported as 5.54%. In the case of Cc1cc(Br)ccc1NC(=O)c1cnc(N2CCN(c3ccccn3)CC2)c2ccccc12, the activity score (negative = inhibition) is reported as -4.35%. Cc1nnc(NC(=O)CCC(=O)N2CCC(C)CC2)s1 gave an activity score (negative = inhibition) of 0.523%. Cc1ccc(NC(=O)c2ccc(CSc3ncnc4nc[nH]c34)cc2)c(C)c1 was tested, and the activity score (negative = inhibition) was -7.49%. In the case of Cc1ccc2nc(NC(=O)CSc3nc(=O)n(CCCN(C)C)c4c3CCC4)sc2c1, the activity score (negative = inhibition) is reported as 2.91%. In the case of Cn1c(=O)c(=O)n(C)c2cc(S(=O)(=O)CCC(=O)N3CCCCC3)ccc21, the activity score (negative = inhibition) is reported as 2.02%. With CCN(c1ccc2c(c1)OCO2)S(=O)(=O)c1cc(Br)cc2c1N(C(=O)C1CC1)CC2 the activity score (negative = inhibition) was -2.85%. Compound CCC1(CC)NC(=O)N(CC(=O)OCC(=O)Nc2ccc(C(F)(F)F)cc2)C1=O has an activity score (negative = inhibition) of -0.836%. In the case of COC(=O)c1cc2n(n1)CCCNC2=O, the activity score (negative = inhibition) is reported as 2.64%. O=C(NC1CCCC1)C(NS(=O)(=O)c1ccc(Br)s1)c1ccccc1 (stereo not given) was tested, and the activity score (negative = inhibition) was -0.275%. O=C(O)c1ccc2c(=O)n3c(nc2c1)/C(=C/c1ccc(OC(F)F)cc1OC(F)F)CC3 was tested, and the activity score (negative = inhibition) was -1.21%. Work on COCCNC(=O)C1CCN(S(=O)(=O)c2ccc3c(c2)OCCO3)CC1 yielded an activity score (negative = inhibition) of -2.22%. O=C(Nc1cccc(F)c1)N1C2CCC1CC(O)(c1cccnc1)C2 (stereo not given) showed an activity score (negative = inhibition) of 2.54%. CC(C)NS(=O)(=O)c1ccc(OCC(=O)NC2CCCCCC2)cc1 was tested, and the activity score (negative = inhibition) was 1.95%. CC(C)NC(=O)c1ccccc1S(=O)c1ccccc1C#N (stereo not given) was tested, and the activity score (negative = inhibition) was -1.11%. For CC(=O)Nc1nc2c(s1)C(=O)NCC(C)(C)C2, the activity score (negative = inhibition) was 3.79%.
